{"source": "ChEMBL document CHEMBL3994628", "about": "“Coumarin derivatives as potential antitumor agents: Growth inhibition, apoptosis induction and multidrug resistance reverting activity” (Eur J Med Chem, 2017)", "key": {"[1]": {"assay": "Growth inhibition of human LoVo/DX cells after 24 hrs by MTT assay", "format": "functional, cell-based", "procedure,_shortened": "(§1)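 Cells were plated at 2x10^4 cells/cm2 and grown in RPMI 1640 with 10% FBS and 2 mM glutamine at 37 °C. They were exposed for 24 h to 0.01-100 µM, diluted from a 10 mmol/L DMSO stock, in triplicate. MTT was then added at 0.2 mg/mL in PBS for 4 h and the formazan dissolved in DMSO. A540 was read and IC50 taken from the dose-response curve, mean ± SD. The ratio compares the IC50s of the two lines.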"}, "[2]": {"tested_on": "LoVo", "assay": "Growth inhibition of human LoVo cells after 24 hrs by MTT assay", "format": "functional, cell-based", "procedure,_shortened": "as §1"}, "[3]": {"species": "Homo sapiens", "assay": "Inhibition of P-gp in human LoVo/DX cells assessed as reduction in Rhodamine123 efflux at 2.5 uM preincubated for 15 mins followed by Rhodamine123 addition measured after 1 hr by flow cytometry", "format": "cell-based", "procedure,_shortened": "(§2)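 LoVo/Dx cells at 3x10^5 cells/mL in serum-free, phenol red-free medium were preincubated at room temperature for 15 min at 2.5 or 10 µM. Rhodamine 123 was then added at 2 µM for 1 h at 37 °C in the dark. After a PBS wash, fluorescence was read by flow cytometry at 488 nm excitation and 530 nm emission. Mean control fluorescence was subtracted. Verapamil served as positive control. Data are mean ± SD of ≥3 experiments.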"}, "[4]": {"tested_on": "LoVo/DX", "assay": "Cytostatic activity against human LoVo/DX cells by phase contrast microscopic method", "format": "functional, cell-based", "procedure,_shortened": "(§3)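 LoVo or LoVo/Dx cells were plated at 2x10^4 cells/cm2 in RPMI 1640 with 10% FBS and exposed for 24 h. Phase contrast microscopy was used to judge growth delay without cell death (cytostatic) or cell death, shown as floating cells (cytotoxic).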"}, "[5]": {"assay": "Selectivity ratio of IC50 for human LoVo cells to IC50 for human LoVo/DX cells", "format": "functional", "procedure,_shortened": "as §1"}, "[6]": {"tested_on": "LoVo", "assay": "Induction of apoptosis in human LoVo cells assessed as caspase-activation using DEVD as substrate at cytotoxic concentration after 24 hrs by fluorimetric assay relative to control", "format": "functional", "procedure,_shortened": "(§4)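 After 24 h exposure at cytotoxic concentration, DEVD-hydrolysing caspase activity was measured fluorimetrically in cell extracts. Values are given as percentage increase over untreated control, set at 100%. Data are mean ± SD of at least three independent experiments.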"}, "[7]": {"tested_on": "LoVo/DX", "assay": "Cytotoxic activity against human LoVo/DX cells after 24 hrs by phase contrast microscopic method", "format": "functional, cell-based", "procedure,_shortened": "as §3"}, "[8]": {"tested_on": "LoVo/DX", "assay": "Cell cycle arrest in human LoVo/DX cells assessed as accumulation at G0/G1 phase at 1.8 uM after 24 hrs by propidium iodide staining based flow cytometry", "format": "functional"}, "[9]": {"tested_on": "LoVo/DX", "assay": "Cell cycle arrest in human LoVo/DX cells assessed as accumulation at G2/M phase at 3.6 uM after 24 hrs by propidium iodide staining based flow cytometry", "format": "functional"}, "[10]": {"species": "Homo sapiens", "assay": "Substrate activity at P-gp in human LoVo/DX cells assessed as ATP consumption at 10 uM after 2 hrs by ATPlite assay", "format": "cell-based"}, "[11]": {"tested_on": "LoVo", "assay": "Cytotoxic activity against human LoVo cells after 24 hrs by phase contrast microscopic method", "format": "functional, cell-based", "procedure,_shortened": "as §3"}, "[12]": {"assay": "Induction of apoptosis in human LoVo/DX cells assessed as caspase-activation using DEVD as substrate at cytotoxic concentration after 24 hrs by fluorimetric assay relative to sensitive LoVo cells", "format": "functional"}, "[13]": {"tested_on": "LoVo", "assay": "Cytostatic activity against human LoVo cells by phase contrast microscopic method", "format": "functional, cell-based", "procedure,_shortened": "as §3"}, "[14]": {"species": "Homo sapiens", "assay": "Inhibition of P-gp in human LoVo/DX cells assessed as reduction in Rhodamine123 efflux at 10 uM preincubated for 15 mins followed by Rhodamine123 addition measured after 1 hr by flow cytometry", "format": "cell-based", "procedure,_shortened": "as §2"}, "[15]": {"tested_on": "LoVo", "assay": "Cell cycle arrest in human LoVo cells assessed as accumulation at G2/M phase at 3.5 to 7 uM after 24 hrs by propidium iodide staining based flow cytometry", "format": "functional"}, "[16]": {"tested_on": "LoVo/DX", "assay": "Cell cycle arrest in human LoVo/DX cells assessed as accumulation at G0/G1 phase after 24 hrs by propidium iodide staining based flow cytometry", "format": "functional"}, "[17]": {"tested_on": "LoVo", "assay": "Cell cycle arrest in human LoVo cells assessed as accumulation at G0/G1 phase after 24 hrs by propidium iodide staining based flow cytometry", "format": "functional"}, "[18]": {"tested_on": "LoVo/DX", "assay": "Induction of apoptosis in human LoVo/DX cells assessed as caspase-activation using DEVD as substrate at cytotoxic concentration after 24 hrs by fluorimetric assay", "format": "functional, cell-based", "procedure,_shortened": "as §4"}, "[19]": {"species": "Homo sapiens", "assay": "Inhibition of P-gp in human LoVo/DX cells assessed as reduction in Rhodamine123 efflux at 2.5 to 10 uM preincubated for 15 mins followed by Rhodamine123 addition measured after 1 hr by flow cytometry relative to verapamil", "format": "cell-based", "procedure,_shortened": "as §2"}, "[20]": {"assay": "Selectivity ratio of IC50 for human LoVo/DX cells to IC50 for human LoVo cells", "format": "functional", "procedure,_shortened": "as §1"}, "[21]": {"tested_on": "LoVo", "assay": "Cell cycle arrest in human LoVo cells assessed as accumulation at G2/M phase after 24 hrs by propidium iodide staining based flow cytometry", "format": "functional"}, "[22]": {"tested_on": "LoVo/DX", "assay": "Cell cycle arrest in human LoVo/DX cells assessed as accumulation at S phase after 24 hrs by propidium iodide staining based flow cytometry", "format": "functional"}}, "note": "Calls of active or inactive are those of the source. The calls are words filed in the database; no cut-off is given here."}
{"smiles": "C#C/C(C)=C/COc1ccc2ccc(=O)oc2c1", "values": [{"measurement": "IC50", "setting": "[1]", "value": 71.5, "unit": "µM"}, {"measurement": "IC50", "setting": "[2]", "value": 48, "unit": "µM"}, {"measurement": "P-gp inhibition (active/not active)", "setting": "[3]", "value": "inactive"}]}
{"smiles": "C/C(C#CCN1CCN(C2c3ccccc3-c3ccccc32)CC1)=C\\COc1ccc2ccc(=O)oc2c1", "values": [{"measurement": "Activity", "setting": "[4]", "value": "Active"}, {"measurement": "Ratio IC50", "setting": "[5]", "value": 2}, {"measurement": "Activity", "setting": "[6]", "value": 72, "unit": "%"}, {"measurement": "Activity", "setting": "[7]", "value": "Active"}, {"measurement": "Activity", "setting": "[8]", "value": "Active"}, {"measurement": "Activity", "setting": "[9]", "value": "Active"}, {"measurement": "Activity", "setting": "[10]", "value": "Active"}, {"measurement": "IC50", "setting": "[1]", "value": 1.8, "unit": "µM"}, {"measurement": "Activity", "setting": "[11]", "value": "Active"}, {"measurement": "fold change (FC)", "setting": "[12]", "value": 3}, {"measurement": "IC50", "setting": "[2]", "value": 3.5, "unit": "µM"}, {"measurement": "Activity", "setting": "[13]", "value": "Active"}, {"measurement": "P-gp inhibition (active/not active)", "setting": "[3]", "value": "Active"}, {"measurement": "P-gp inhibition (active/not active)", "setting": "[14]", "value": "inactive"}, {"measurement": "Activity", "setting": "[15]", "value": "Active"}]}
{"smiles": "C/C(C#CCN1CCN(C(c2ccc(F)cc2)c2ccc(F)cc2)CC1)=C\\COc1ccc2ccc(=O)oc2c1", "values": [{"measurement": "Activity", "setting": "[10]", "value": "Active"}, {"measurement": "IC50", "setting": "[1]", "value": 60, "unit": "µM"}, {"measurement": "IC50", "setting": "[2]", "value": 47, "unit": "µM"}, {"measurement": "P-gp inhibition (active/not active)", "setting": "[3]", "value": "Active"}, {"measurement": "P-gp inhibition (active/not active)", "setting": "[14]", "value": "Active"}]}
{"smiles": "C/C(C#CCN1CCN(Cc2ccccc2)CC1)=C\\COc1ccc2ccc(=O)oc2c1", "values": [{"measurement": "IC50", "setting": "[1]", "value": 19.6, "unit": "µM"}, {"measurement": "IC50", "setting": "[2]", "value": 67.6, "unit": "µM"}, {"measurement": "P-gp inhibition (active/not active)", "setting": "[3]", "value": "Active"}]}
{"smiles": "COc1cc2c(cc1OC)CN(CC#C/C(C)=C/COc1ccc3ccc(=O)oc3c1)CC2", "values": [{"measurement": "Activity", "setting": "[4]", "value": "Active"}, {"measurement": "Activity", "setting": "[16]", "value": "Dose-dependent effect"}, {"measurement": "Activity", "setting": "[6]", "value": 39, "unit": "%"}, {"measurement": "Activity", "setting": "[7]", "value": "Active"}, {"measurement": "Activity", "setting": "[17]", "value": "Dose-dependent effect"}, {"measurement": "Activity", "setting": "[10]", "value": "inactive"}, {"measurement": "IC50", "setting": "[1]", "value": 10.6, "unit": "µM"}, {"measurement": "Activity", "setting": "[11]", "value": "Active"}, {"measurement": "IC50", "setting": "[2]", "value": 10.7, "unit": "µM"}, {"measurement": "Activity", "setting": "[18]", "value": "Active"}, {"measurement": "Activity", "setting": "[13]", "value": "Active"}, {"measurement": "P-gp inhibition (active/not active)", "setting": "[3]", "value": "Active"}, {"measurement": "P-gp inhibition (active/not active)", "setting": "[14]", "value": "Active"}]}
{"smiles": "CC(C)=CCOc1ccc2ccc(=O)oc2c1", "note": "[7-PRENYLOXYCOUMARIN]", "values": [{"measurement": "IC50", "setting": "[1]", "value": 50.3, "unit": "µM"}, {"measurement": "IC50", "setting": "[2]", "value": 30, "unit": "µM"}, {"measurement": "P-gp inhibition (active/not active)", "setting": "[3]", "value": "Active"}]}
{"smiles": "COc1ccc(CCN(C)CC#C/C(C)=C/COc2ccc3ccc(=O)oc3c2)cc1OC", "values": [{"measurement": "fold change (FC)", "setting": "[19]", "value": 10}, {"measurement": "Activity", "setting": "[10]", "value": "inactive"}, {"measurement": "IC50", "setting": "[1]", "value": 15.4, "unit": "µM"}, {"measurement": "IC50", "setting": "[2]", "value": 40, "unit": "µM"}, {"measurement": "P-gp inhibition (active/not active)", "setting": "[3]", "value": "Active"}, {"measurement": "P-gp inhibition (active/not active)", "setting": "[14]", "value": "Active"}]}
{"smiles": "COc1ccc(CCN(C)CCCC(C#N)(c2ccc(OC)c(OC)c2)C(C)C)cc1OC", "note": "(stereo not given)", "values": [{"measurement": "Activity", "setting": "[10]", "value": "Active"}]}
{"smiles": "C/C(C#CCN1CCN(c2ccccc2)CC1)=C\\COc1ccc2ccc(=O)oc2c1", "values": [{"measurement": "IC50", "setting": "[1]", "value": 12, "unit": "µM"}, {"measurement": "IC50", "setting": "[2]", "value": 41, "unit": "µM"}, {"measurement": "P-gp inhibition (active/not active)", "setting": "[3]", "value": "Active"}]}
{"smiles": "C/C(C#CCN1CCC(n2c(=O)[nH]c3ccccc32)CC1)=C\\COc1ccc2ccc(=O)oc2c1", "values": [{"measurement": "Activity", "setting": "[4]", "value": "Active"}, {"measurement": "Activity", "setting": "[6]", "value": 19, "unit": "%"}, {"measurement": "Activity", "setting": "[7]", "value": "Active"}, {"measurement": "Ratio IC50", "setting": "[20]", "value": 2}, {"measurement": "Activity", "setting": "[17]", "value": "Dose-dependent effect"}, {"measurement": "Activity", "setting": "[21]", "value": "Dose-dependent effect"}, {"measurement": "Activity", "setting": "[10]", "value": "Active"}, {"measurement": "IC50", "setting": "[1]", "value": 5, "unit": "µM"}, {"measurement": "Activity", "setting": "[11]", "value": "Active"}, {"measurement": "IC50", "setting": "[2]", "value": 2.5, "unit": "µM"}, {"measurement": "Activity", "setting": "[18]", "value": "Active"}, {"measurement": "Activity", "setting": "[13]", "value": "Active"}, {"measurement": "P-gp inhibition (active/not active)", "setting": "[3]", "value": "Active"}, {"measurement": "P-gp inhibition (active/not active)", "setting": "[14]", "value": "Active"}, {"measurement": "Activity", "setting": "[22]", "value": "Dose-dependent effect"}]}
{"smiles": "C/C(C#CCN1CCCCC1)=C\\COc1ccc2ccc(=O)oc2c1", "values": [{"measurement": "IC50", "setting": "[1]", "value": 33, "unit": "µM"}, {"measurement": "IC50", "setting": "[2]", "value": 62, "unit": "µM"}, {"measurement": "P-gp inhibition (active/not active)", "setting": "[3]", "value": "Active"}]}
